Source: PubChem BioAssay (several laboratories)
Hits are enriched below; roughly 3% of the tested compounds scored in any of these assays.
NRP1-CendR mod = modulators of CendR peptide binding to human neuropilin-1 | 360,000 compounds, 0.85% hits | FAM-RPARPAR peptide binding to NRP-1, fluorescence polarization | O14786 | AID 602438 | inhibition, % at 25 µM;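 active = inhibition or corrected inhibition above about 18%, plus a signal ratio from 0.5 to 1.5, limit read from the data, passing the limit was not always enough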
KLK7 zymogen act = activators of human kallikrein-7 zymogen; P49862; purified proKLK7, EDANS-DABCYL substrate fluorescence; 100% is mature enzyme control, 0% vehicle; activation, % at 7 µM; 370,000 compounds, 0.9% hits;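 active = activation above the mean of all tested compounds plus 3 SD, computed per campaign excluding outliers beyond control limits, cut at about 13% in these data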
Target sequence (P49862 whole entry, looked up): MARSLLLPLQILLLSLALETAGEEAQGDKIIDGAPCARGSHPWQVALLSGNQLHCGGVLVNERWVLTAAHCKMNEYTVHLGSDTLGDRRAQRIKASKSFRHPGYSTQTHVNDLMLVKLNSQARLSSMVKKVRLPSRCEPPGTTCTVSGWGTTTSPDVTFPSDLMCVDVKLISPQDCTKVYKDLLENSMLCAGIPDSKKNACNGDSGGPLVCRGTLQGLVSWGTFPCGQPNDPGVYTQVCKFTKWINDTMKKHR
Tn6 DDE FP = inhibitors of Tn6 peptide binding to human fibrin DD(E); Fibrin DD(E) TRITC-Tn6 fluorescence polarization displacement; 370,000 compounds, 0.21% hits; P02675; inhibition, % at 8.3 µM;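 active = inhibition above a per-campaign cutoff: mean of compounds within control limits plus 3 SD, cut at about 15% in these data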;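 also: 0% = median of all compound wells on the plate and 100% = blocking peptide control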
PLCb3 inh = blocks human PLC-beta3 enzyme activity; inhibition, % at 12.2 µM; Q01970; AID 720704; 370,000 compounds, 0.18% hits; Purified PLC-beta3, fluorogenic substrate, fluorescence;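 also: 0% = median of compound wells on plate and 100% = full blocker control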
Tn7 DDE FP = inhibitors of Tn7 peptide binding to human fibrin DD(E); P02675; FP displacement of FITC-Tn7 peptide from fibrin DD(E); 0% = median of compound wells per plate; inhibition, % at 8.3 µM; 370,000 compounds, 0.13% hits; AID 720508;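 active = inhibition above the mean of compounds falling within the control limits plus 3 SD of them, cut at about 14% in these data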;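 also: 0% = plate median of compound wells and 100% = 10 µM Aha-Tn7 peptide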
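Also added: labelled Tn7 tracer, 0.1 µM; Assay system: human fibrin DD(E) protein; Amount: 2 µM fibrin DD(E); Schedule: 10 min compound pre-incubation, 3 h probe incubation at room temperature; Repeats: one replicate per compound; Read-out basis: percent inhibition; Measured by: fluorescence polarization of the labelled Tn7 tracer.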
PLCg1 inh = PLC-gamma1 (human) inhibition, primary screen | P19174 | purified PLC-gamma1, fluorogenic substrate, fluorescence | inhibition, % at 12.2 µM | 370,000 compounds, 0.84% hits | AID 720700; in the data active = inhibition above about 9.5%
PLCgamma1 ctr = inhibits human PLC-gamma1 in PLC-beta3 counter-screen; shares compounds with PLCg1 inh; purified PLC-gamma1, fluorogenic substrate, fluorescence; inhibition, % at 12.3 µM; 3,300 compounds, 3.1% hits; AID 743258; in the data active = inhibition above about 9.5%
PLCb3 confirm = confirmation of human PLC-beta3 inhibitors | shares compounds with PLCg1 inh | purified PLC-beta3, fluorogenic substrate fluorescence | inhibition, % at 12.3 µM | 3,300 compounds, 1% hits
Numbers without * were called inactive; nt = no result given. Rule as the data show it, unless noted: active = inhibition above about 11%; inactive = the rest.

SMILES	NRP1-CendR mod	KLK7 zymogen act	Tn6 DDE FP	PLCb3 inh	Tn7 DDE FP	PLCg1 inh	PLCgamma1 ctr	PLCb3 confirm
CCOC(=O)[C@]12CCCCC/C=C\1N(CCc1ccc(Cl)cc1)C(=O)[C@H]2CC(=O)N1CCOCC1	nt	0	-5	0	5	-1	nt	nt
CO/N=C/c1cc([N+](=O)[O-])ccc1Sc1ccc(C)cc1	-6	0	1	4	0	10*	-14	-14
COc1cccc(CNC(=O)[C@@H]2CCCN2C(=O)[C@H]2CCCCN2)c1	-1	0	1	7	1	18*	-4	-1
CCOC(=O)CC1(O)CSc2nc(N)cc(=O)n21 (configuration not stated)	nt	1	-6	-3	-1	-2	nt	nt
Cc1noc(C)c1NC(=O)NC(c1ccccc1)c1ccccc1	-1	0	5	-6	-1	10*	6	2
N#CCNC(=O)C1c2ccccc2Oc2ccccc21	9	0	-9	0	-2	13*	-3	1
O=C(O)CN1C(=O)C2C3CCC(C3)C2C1=O (configuration not stated)	-5	-1	7	8	-8	14*	-5	-2
CCOc1ccccc1C(=O)NCC(=O)NCCc1ccc(S(N)(=O)=O)cc1	0	0	-1	2	-1	10.0*	-6	-1
COc1ccc(-c2csc(=Nc3ccccc3)n2CCO)cc1	-14	0	-1	7	0	5	nt	nt
O=C(NCc1ccccc1)C1=C[C@H](c2ccc(C(F)(F)F)cc2)C[C@H](OCc2ccc(CO)cc2)O1	14	1	-13	14*	-9	7	-11	-10
CC1(C)Cc2c(sc(/N=C/N3CCCCCC3)c2C#N)C(C)(C)N1	4	0	-2	3	-3	1	nt	nt
COC(=O)[C@]12C[C@H](CC(=O)NCCC(C)C)C(=O)N(Cc3ccc(Cl)cc3Cl)C1=C[C@H](C(C)C)O[C@@H]2C1CC1	nt	0	9	5	-6	3	nt	nt
CC(C)CC(=O)NC(=S)Nc1ccc(CN2CCOCC2)cc1	2	0	3	-7	1	1	nt	nt
CC(NC(=O)c1ccc([N+](=O)[O-])cc1Cl)C1CC2CCC1C2 (configuration not stated)	15	-1	1	7	-1	11*	-3	0
COCCCNC(=O)C[C@H]1C[C@@]2(C(=O)OC)C(=C[C@H](C3CCCC3)O[C@@H]2C)N(CCC2=CCCCC2)C1=O	nt	0	4	-2	3	-3	nt	nt
CCCCn1c(=O)c(F)cn(Cc2ccc(OC)c([N+](=O)[O-])c2)c1=O	11	1	10	3	4	4	nt	nt
CCOC(=O)CSc1nc2ccccc2c(=O)n1CC1CCCC1	4	0	1	1	-3	8	nt	nt
COc1cccc(-c2nnn(CC(=O)NC3CCCC3)n2)c1OC	-4	0	0	3	2	0	nt	nt
CC1CCCCC1NC(=O)c1cccc(NC2=NC3CS(=O)(=O)CC3S2)c1 (configuration not stated)	8	0	1	6	-5	10.0*	-3	-2
COc1ccc(N(C)C(=O)CCS(=O)(=O)c2cccc3nonc23)cc1	3	0	4	11*	-1	8	-4	0
O=C(O)CCC(=O)Nc1ccc(Br)cn1	10	-1	0	3	4	10*	-4	-12
COc1cc2c(cc1NC(=O)CSc1nnc(-c3cccc(Cl)c3)n1-c1ccccc1)oc1ccccc12	nt	-1	3	-1	0	-3	nt	nt
CCC(C)(O)C(=O)N[C@H]1CCCN1C(=O)/C=C/c1ccccc1 (some centres not stated)	0	0	2	4	-5	11*	-8	-23
COc1cccc(S(=O)(=O)N(C)C[C@H]2OCc3cnnn3CCCC(=O)N([C@@H](C)CO)C[C@@H]2C)c1	-5	0	6	11*	1	0	0	-6
